Laboratory results reported in ChEMBL document CHEMBL2176991 (J Med Chem, 2012).
One block for each compound: values may come before it. Activity calls are given as the source filed them. No cut-off for these calls is given here. Peptide text beside a SMILES is read from it. * marks the point of attachment. X4 = O=C1OC2(c3ccc(O)cc3Oc3cc(O)ccc32)c2cccc(NC(=S)*)c21; βAla = NCCC(=O)O

Legend:
[1] = species: Homo sapiens; test: Selectivity ratio of Ki for human recombinant furin to Ki for human recombinant PACE4
[2] = tested on: DU-145; test: Cellular uptake in human DU145 cells at 10 uM after 1 hr by propidium iodide staining-based FACS flow cytometric analysis; assay type: ADME, cell-based; settings: du-145, 1 h
How it was run: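 DU145 cells (4 × 10⁵) incubated 1 h with 10 μM FITC-labeled peptide in serum-free RPMI, then pelleted and washed twice with 0.05% trypsin for 5 min at 37 °C to strip membrane-bound label. Propidium iodide (10 μg/mL, 2 min) used to exclude cells with damaged membranes. At least 10000 events acquired by FACS; uptake reported as geometric mean fluorescence.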

[3] = target: T1, Proprotein convertase subtilisin/kexin type 6 (Homo sapiens, UniProt P29122); test: Competitive inhibition of human recombinant PACE4 expressed in Drosophila S2 cells using pyroGlu-Arg-Val-Lys-Arg-methyl-coumaryl-7-amide as substrate at pH 6.5 after 60 mins by spectrofluorometric analysis
T1 sequence (P29122 whole entry): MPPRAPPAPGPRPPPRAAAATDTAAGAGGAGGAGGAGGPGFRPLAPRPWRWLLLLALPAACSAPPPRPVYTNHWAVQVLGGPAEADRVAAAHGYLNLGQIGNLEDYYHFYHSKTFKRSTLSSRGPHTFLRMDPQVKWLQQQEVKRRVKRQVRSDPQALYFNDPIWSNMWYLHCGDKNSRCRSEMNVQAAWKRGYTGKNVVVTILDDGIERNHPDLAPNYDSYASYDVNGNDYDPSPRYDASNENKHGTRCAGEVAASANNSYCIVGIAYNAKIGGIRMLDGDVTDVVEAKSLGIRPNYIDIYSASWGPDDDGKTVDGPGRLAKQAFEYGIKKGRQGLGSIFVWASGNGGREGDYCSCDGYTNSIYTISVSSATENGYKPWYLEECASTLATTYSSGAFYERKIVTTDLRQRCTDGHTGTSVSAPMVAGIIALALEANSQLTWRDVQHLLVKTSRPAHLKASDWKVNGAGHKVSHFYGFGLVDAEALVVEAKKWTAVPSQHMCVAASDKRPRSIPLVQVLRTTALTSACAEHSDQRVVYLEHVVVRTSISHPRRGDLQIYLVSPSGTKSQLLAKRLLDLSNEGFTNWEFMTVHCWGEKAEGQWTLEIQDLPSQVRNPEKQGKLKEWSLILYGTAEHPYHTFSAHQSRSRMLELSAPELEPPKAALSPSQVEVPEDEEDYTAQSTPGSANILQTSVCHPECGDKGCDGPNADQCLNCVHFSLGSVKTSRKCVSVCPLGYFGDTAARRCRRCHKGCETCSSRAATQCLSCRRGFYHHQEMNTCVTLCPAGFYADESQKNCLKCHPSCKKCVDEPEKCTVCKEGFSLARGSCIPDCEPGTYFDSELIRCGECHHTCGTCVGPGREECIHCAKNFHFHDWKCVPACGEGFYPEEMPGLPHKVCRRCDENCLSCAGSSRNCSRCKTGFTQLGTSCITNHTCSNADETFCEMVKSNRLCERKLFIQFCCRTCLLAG
How it was run: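 Soluble human PACE4 purified from S2 conditioned medium, assayed in 20 mM Bis-Tris pH 6.5, 1 mM CaCl₂, 1.8 mg/mL BSA with 100 μM substrate, 37 °C, 60 min. Real-time fluorescence read; inhibitors added at decreasing concentrations. Ki from IC50 by Cheng–Prusoff, Km 3.5 μM. Means of three independent experiments.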

[4] = target: Furin (Homo sapiens, UniProt P09958); test: Competitive inhibition of human recombinant furin expressed in Drosophila S2 cells using pyroGlu-Arg-Val-Lys-Arg-methyl-coumaryl-7-amide as substrate at pH 7.5 after 60 mins by spectrofluorometric analysis
How it was run: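 Recombinant soluble human furin from S2 medium, tested in 100 mM Hepes pH 7.5, 1 mM CaCl₂, 1 mM β-mercaptoethanol, 1.8 mg/mL BSA; substrate 100 μM, 37 °C, 60 min, kinetic fluorescence read. Inhibitors added at decreasing concentrations. Ki derived from IC50 by Cheng–Prusoff using Km 4.61 μM; three independent experiments.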

[5] = tested on: LNCaP; test: Cell cycle arrest in human LNCAP cells assessed as decrease in accumulation at S phase after 96 hrs by propidium iodide staining-based FACS flow cytometric analysis; assay type: functional
[6] = tested on: LNCaP; test: Cell cycle arrest in human LNCAP cells assessed as accumulation at G0/G1 phase after 96 hrs by propidium iodide staining-based FACS flow cytometric analysis
[7] = tested on: LNCaP; test: Cell cycle arrest in human LNCAP cells assessed as accumulation at S phase at 200 uM after 96 hrs by propidium iodide staining-based FACS flow cytometric analysis (reference value: 15.6 +/- 1.3 %); assay type: functional
[8] = tested on: LNCaP; test: Cell cycle arrest in human LNCAP cells assessed as accumulation at G0/G1 phase at 100 uM after 96 hrs by propidium iodide staining-based FACS flow cytometric analysis (reference value: 74.3 +/- 0.1 %); assay type: functional
[9] = tested on: PC-3; test: Cytotoxicity against human PC3 cells assessed as growth inhibition after 72 hrs by MTT assay; assay type: functional, cell-based
How it was run: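 Cells plated in 96-well format: DU145 and PC3 at 1500/well, LNCaP at 2500/well on poly-lysine. After 24 h, medium was changed and peptide added for 72 h in RPMI 1640 (5% FBS for DU145, 10% for LNCaP and PC3). MTT at 1 mg/mL final for 4 h (DU145, LNCaP) or 6 h (PC3). Formazan dissolved in 2-propanol-HCl and signal normalized to vehicle (water, 0.1% DMSO). IC50 from curve fitting.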

[10] = Stability of the compound in presence of aminopeptidase; assay type: ADME
[11] = tested on: LNCaP; test: Cell cycle arrest in human LNCAP cells assessed as accumulation at S phase at 100 uM after 96 hrs by propidium iodide staining-based FACS flow cytometric analysis (reference value: 15.6 +/- 1.3 %); assay type: functional
[12] = tested on: LNCaP; test: Cell cycle arrest in human LNCAP cells assessed as accumulation at sub G1 phase at 200 uM after 96 hrs by propidium iodide staining-based FACS flow cytometric analysis (reference value: 0.3 +/- 0.2 %); assay type: functional
[13] = tested on: LNCaP; test: Cell cycle arrest in human LNCAP cells assessed as accumulation at G2/M phase at 200 uM after 96 hrs by propidium iodide staining-based FACS flow cytometric analysis (reference value: 10.1 +/- […]); assay type: functional

Furin, sequence (P09958 whole entry): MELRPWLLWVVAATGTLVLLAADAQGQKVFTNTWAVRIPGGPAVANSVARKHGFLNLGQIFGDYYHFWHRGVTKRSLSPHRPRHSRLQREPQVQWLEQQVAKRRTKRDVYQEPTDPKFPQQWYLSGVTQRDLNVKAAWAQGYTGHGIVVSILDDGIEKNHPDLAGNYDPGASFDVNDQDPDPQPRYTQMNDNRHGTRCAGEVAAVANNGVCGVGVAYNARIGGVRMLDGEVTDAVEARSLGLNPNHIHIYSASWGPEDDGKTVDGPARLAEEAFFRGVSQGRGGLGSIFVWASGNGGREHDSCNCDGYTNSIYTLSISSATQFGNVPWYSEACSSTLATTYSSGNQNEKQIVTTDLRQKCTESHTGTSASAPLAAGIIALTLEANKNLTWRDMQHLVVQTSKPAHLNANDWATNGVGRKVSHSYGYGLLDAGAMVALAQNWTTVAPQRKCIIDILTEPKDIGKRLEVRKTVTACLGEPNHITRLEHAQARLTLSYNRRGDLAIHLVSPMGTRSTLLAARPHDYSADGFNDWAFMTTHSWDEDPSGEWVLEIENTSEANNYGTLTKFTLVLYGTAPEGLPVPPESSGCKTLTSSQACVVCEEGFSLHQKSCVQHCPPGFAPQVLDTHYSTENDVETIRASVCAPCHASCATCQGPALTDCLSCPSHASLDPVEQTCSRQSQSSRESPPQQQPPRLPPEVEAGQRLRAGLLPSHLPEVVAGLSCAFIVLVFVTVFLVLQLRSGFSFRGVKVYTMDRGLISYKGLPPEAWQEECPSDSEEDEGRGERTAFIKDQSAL

SMILES: CC(C)C[C@H](N)C(=O)N[C@@H](CCCN=C(N)N)C(=O)N[C@@H](CCCN=C(N)N)C(=O)N[C@@H](CCCN=C(N)N)C(=O)N[C@H](C(=O)N[C@@H](CCCCN)C(=O)N[C@@H](CCCN=C(N)N)C(=O)O)C(C)C (H-LRRRVKR-OH)
Ki [3]: 7 nM
Ki [4]: 9 nM

SMILES: CC(=O)N[C@@H](CC(C)C)C(=O)N[C@@H](CC(C)C)C(=O)N[C@@H](CC(C)C)C(=O)N[C@@H](CCCN=C(N)N)C(=O)N[C@H](C(=O)N[C@@H](CCCCN)C(=O)N[C@@H](CCCN=C(N)N)C(N)=O)C(C)C
Ki [3]: 18 nM
Ki [4]: 400 nM

SMILES: CC(C)[C@H](N)C(=O)N[C@@H](CCCCN)C(=O)N[C@@H](CCCN=C(N)N)C(=O)N[C@@H](CCCN=C(N)N)C(=O)N[C@H](C(=O)N[C@@H](CCCCN)C(=O)N[C@@H](CCCN=C(N)N)C(=O)O)C(C)C (H-VKRRVKR-OH)
Ki [3]: 2 nM

SMILES: CC(=O)N[C@@H](CC(C)C)C(=O)N[C@@H](CC(C)C)C(=O)N[C@@H](CC(C)C)C(=O)N[C@@H](CC(C)C)C(=O)N[C@@H](CCCNC(=N)N)C(=O)N[C@H](C(=O)N[C@@H](CCCCN)C(=O)N[C@@H](CCCNC(=N)N)C(N)=O)C(C)C (Ac-LLLLRVKR-NH2)
Activity [5]: Dose-dependent effect
Activity [6]: Dose-dependent effect
Activity [7]: 9.3%
Activity [8]: 79.7%
growth inhibition (GI) [9]: inactive

SMILES: CC(=O)N[C@H](CC(C)C)C(=O)N[C@@H](CC(C)C)C(=O)N[C@@H](CC(C)C)C(=O)N[C@@H](CC(C)C)C(=O)N[C@@H](CCCNC(=N)N)C(=O)N[C@H](C(=O)N[C@@H](CCCCN)C(=O)N[C@@H](CCCNC(=N)N)C(N)=O)C(C)C
Activity [5]: Dose-dependent effect
Activity [11]: 11.8%
Activity [12]: 11.8%
Activity [13]: 8.3%
Activity [6]: Dose-dependent effect
Activity [7]: 8.4%

Continued, values first:

Ratio Ki [1]: 1.3
SMILES: N=C(N)NCCC[C@H](NC(=O)[C@H](CCCCN)NC(=O)[C@H](CO)NC(=O)[C@H](CCCNC(=N)N)NC(=O)[C@H](CCC(=O)O)NC(=O)[C@H](CCCCN)NC(=O)[C@@H](N)CCC(=O)O)C(=O)O (H-EKERSKR-OH)

Drug uptake [2]: Active
SMILES: CC(C)C[C@H](NC(=O)CCNC(=S)Nc1cccc2c1C(=O)OC21c2ccc(O)cc2Oc2cc(O)ccc21)C(=O)N[C@@H](CC(C)C)C(=O)N[C@@H](CC(C)C)C(=O)N[C@@H](CC(C)C)C(=O)N[C@@H](CCCNC(=N)N)C(=O)N[C@H](C(=O)N[C@@H](CCCCN)C(=O)N[C@@H](CCCNC(=N)N)C(N)=O)C(C)C ({X4-βAla}-LLLLRVKR-NH2)

Ki [3]: > 1000 nM
Ki [4]: > 1000 nM
SMILES: NCCCC[C@H](NC(=O)[C@H](CCCCN)NC(=O)[C@H](CCCN=C(N)N)NC(=O)[C@H](CC(=O)O)NC(=O)[C@H](Cc1ccccc1)NC(=O)CN)C(=O)N[C@@H](CCCN=C(N)N)C(=O)O (H-GFDRKKR-OH)

Ratio Ki [1]: 1
SMILES: N=C(N)NCCC[C@H](NC(=O)[C@H](CCCCN)NC(=O)[C@H](CCCCN)NC(=O)[C@H](CCCNC(=N)N)NC(=O)[C@H](CC(=O)O)NC(=O)[C@H](Cc1ccccc1)NC(=O)CN)C(=O)O (H-GFDRKKR-OH)

Stability [10]: Stable
SMILES: CC(=O)N[C@H](CC(C)C)C(=O)N[C@@H](CC(C)C)C(=O)N[C@@H](CC(C)C)C(=O)N[C@@H](CC(C)C)C(=O)N[C@@H](CCCN=C(N)N)C(=O)N[C@H](C(=O)N[C@@H](CCCCN)C(=O)N[C@@H](CCCN=C(N)N)C(N)=O)C(C)C
